Measured values: article PMC7821153 (Chemical Biology & Drug Design, 2020)

Assays:
Type in all cases: cell-based
[1] = Cellular cytotoxicity, ATP-dependent luminescence assay
How it was run: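 Cytotoxicity measured by ATP-dependent luminescence, with CC50 derived. Values are from three independent experiments (n = 3), and standard deviations are reported.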

WT HIV-1 = assay: Single-round infectivity assay, WT RT vector
How it was run: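 Single-round infection with an HIV-1-based vector (pNLNgoMIVR-ΔENV.LUC, Env-deleted, luciferase-carrying) with wild-type RT, used to derive EC50. Therapeutic index is calculated from CC50 (ATP-dependent luminescence assay) and wild-type EC50. Three independent experiments (n = 3), with standard deviations.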

[2] = test system: HIV-1 NNRTI-resistant mutant L100I; assay: Single-round infectivity assay, L100I; details: Human immunodeficiency virus 1, read-out: EC50 L100I
How it was run: (§1)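 Single-round infection with the HIV-1-based vector pNLNgoMIVR-ΔENV.LUC (Env-deleted, luciferase-carrying) bearing the indicated RT mutation(s), used to derive EC50. The mutant vectors are previously described constructs.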

[3] = test system: HIV-1 NNRTI-resistant mutant K103N; assay: Single-round infectivity assay, K103N; details: Human immunodeficiency virus 1, read-out: EC50 K103N
How it was run: as §1

[4] = test system: HIV-1 NNRTI-resistant mutant E138K; assay: Single-round infectivity assay, E138K; details: Human immunodeficiency virus 1, read-out: EC50 E138K
How it was run: as §1

[5] = test system: HIV-1 NNRTI-resistant mutant Y181C; assay: Single-round infectivity assay, Y181C; details: Human immunodeficiency virus 1, read-out: EC50 Y181C
How it was run: as §1

[6] = test system: HIV-1 NNRTI-resistant mutant Y188L; assay: Single-round infectivity assay, Y188L; details: Human immunodeficiency virus 1, read-out: EC50 Y188L
How it was run: as §1

[7] = test system: HIV-1 NNRTI-resistant mutant H221Y; assay: Single-round infectivity assay, H221Y; details: Human immunodeficiency virus 1, read-out: EC50 H221Y
How it was run: as §1

[8] = test system: HIV-1 NNRTI-resistant mutant K103N/Y181C; assay: Single-round infectivity assay, K103N/Y181C; details: Human immunodeficiency virus 1, read-out: EC50 K103N/Y181C
How it was run: as §1

[9] = test system: HIV-1 NNRTI-resistant mutant G190A; assay: Single-round infectivity assay, G190A; details: read-out: EC50 G190A; single-round infection, n = 3
How it was run: as §1

[10] = test system: HIV-1 NNRTI-resistant mutant G190S; assay: Single-round infectivity assay, G190S; details: read-out: EC50 G190S; single-round infection, n = 3
How it was run: as §1

[11] = test system: HIV-1 NNRTI-resistant mutant M230L; assay: Single-round infectivity assay, M230L; details: Human immunodeficiency virus 1, read-out: EC50 M230L
How it was run: as §1

[12] = test system: HIV-1 NNRTI-resistant mutant P236L; assay: Single-round infectivity assay, P236L; details: read-out: EC50 P236L; single-round infection, n = 3
How it was run: as §1

[13] = test system: HIV-1 NNRTI-resistant mutant L100I/K103N; assay: Single-round infectivity assay, L100I/K103N; details: Human immunodeficiency virus 1, read-out: EC50 L100I/K103N
How it was run: as §1

[14] = test system: HIV-1 NNRTI-resistant mutant K103N/P225H; assay: Single-round infectivity assay, K103N/P225H; details: Human immunodeficiency virus 1, read-out: EC50 K103N/P225H
How it was run: as §1

[15] = test system: HIV-1 NNRTI-resistant mutant V106A/G190A/F227L; assay: Single-round infectivity assay, V106A/G190A/F227L; details: Human immunodeficiency virus 1, read-out: EC50 V106A/G190A/F227L
How it was run: as §1

[16] = test system: HIV-1 DOR-resistant mutant L234I; assay: Single-round infectivity assay, L234I; details: read-out: EC50 L234I; single-round infection, n = 3
How it was run: as §1

[17] = test system: HIV-1 RT-resistant mutant E40K; assay: Single-round infectivity assay, E40K; details: read-out: EC50 E40K; single-round infection, n = 3
How it was run: as §1

[18] = test system: HIV-1 RT-resistant mutant D67E; assay: Single-round infectivity assay, D67E; details: read-out: EC50 D67E; single-round infection, n = 3
How it was run: as §1

[19] = test system: HIV-1 RT-resistant mutant K101E; assay: Single-round infectivity assay, K101E; details: Human immunodeficiency virus 1, read-out: EC50 K101E
How it was run: as §1

[20] = test system: HIV-1 RT-resistant mutant M184V; assay: Single-round infectivity assay, M184V; details: read-out: EC50 M184V; single-round infection, n = 3
How it was run: as §1

[21] = test system: HIV-1 RT-resistant mutant K101E/M184I; assay: Single-round infectivity assay, K101E/M184I; details: read-out: EC50 K101E/M184I; single-round infection, n = 3
How it was run: as §1

[22] = test system: HIV-1 RT-resistant mutant K101E/M184V; assay: Single-round infectivity assay, K101E/M184V; details: read-out: EC50 K101E/M184V; single-round infection, n = 3
How it was run: as §1

## Cc1cc(/C=C/C#N)cc(C)c1-n1cnc2cnc(Nc3ccc4cc(C#N)ccc4c3)nc21 [Compound 10, (E)‐6‐((9‐(4‐(2‐cyanovinyl)‐2,6‐dimethylphenyl)‐9H‐purin‐2‐yl)amino)‐2‐naphthonitrile]
[1]
  CC50: 10800 ± 1200 nM
WT HIV-1; Human immunodeficiency virus 1, read-out: EC50 WT
  EC50: 2.3 ± 0.2 nM
WT HIV-1; calculated from CC50 and WT EC50
  TI (therapeutic index): 4,696
[2]
  EC50: 24.2 ± 6.1 nM
[3]
  EC50: 24.5 ± 4.9 nM
[4]
  EC50: 32.7 ± 4.4 nM
[5]
  EC50: 47.7 ± 7.8 nM
[6]
  EC50: 180 ± 14.7 nM
[7]
  EC50: 3.4 ± 0.3 nM
[8]
  EC50: 468 ± 88.8 nM
[9]
  EC50: 1.6 ± 0.3 nM
[10]
  EC50: 2.1 ± 0.1 nM
[11]
  EC50: 33.8 ± 2.7 nM
[12]
  EC50: 1.6 ± 0.1 nM
[13]
  EC50: 386 ± 19.9 nM
[14]
  EC50: 103 ± 8.1 nM
[15]
  EC50: 7 ± 0.5 nM
[16]
  EC50: 2.3 ± 0.2 nM
[17]
  EC50: 4.2 ± 0.7 nM
[18]
  EC50: 10 ± 1.9 nM
[19]
  EC50: 13.4 ± 1 nM
[20]
  EC50: 3.1 ± 0.4 nM
[21]
  EC50: 14 ± 0.1 nM
[22]
  EC50: 4.7 ± 0.8 nM
